Assay results as given in ChEMBL document CHEMBL4665761, “Optimizing the Benefit/Risk of Acetyl-CoA Carboxylase Inhibitors through Liver Targeting” (J Med Chem, 2020).

Experiments:
[1] = organism: Rattus norvegicus; experiment: Fraction unbound in rat plasma by equilibrium dialysis method
[2] = AUC (0 to 24 hrs) in Wistar-Hannover rat plasma at 1 mg/kg, iv and measured up to 24 hrs by LC/MS-MS analysis; type: ADME, organism-based; set-up: route intravenous, dose 1 mg/kg, time <=24
Summary of the method: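 Male Wistar-Hannover rats (240–350 g) with jugular vein cannulas were given 1 mg/kg IV at 2 mL/kg. Vehicle, depending on compound, was 10% DMSO/90% of 20% sulfobutylether-β-cyclodextrin in water or 10% DMSO/30% PEG400/60% water. AUC0–24 came from plasma concentration–time data by the linear trapezoidal rule, averaged for n = 2. Lower detection limit was 1 ng/mL.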

[3] = Half life in Wistar-Hannover rat plasma at 1 mg/kg, iv and measured up to 24 hrs by LC/MS-MS analysis; type: ADME, organism-based
Summary of the method: (§1)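 Male Wistar-Hannover rats (240–350 g) with jugular vein cannulas, dosed 1 mg/kg IV (2 mL/kg) or PO. IV vehicle was 10% DMSO/90% of 20% sulfobutylether-β-cyclodextrin in water, or 10% DMSO/30% PEG400/60% water. Plasma was analysed by LC-MS/MS. Parameters come from plasma concentration–time data, n = 2: Cmax observed directly, AUC0-24 by the linear trapezoidal rule, CL = IV dose/AUC, Vss = dose/(AUC × elimination rate constant).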

[4] = target: Acetyl-CoA carboxylase 1 (Homo sapiens, UniProt Q13085); experiment: Inhibition of recombinant human ACC1 using acetyl coA as substrate incubated for 1 hr by transcreener fluorescence polarization assay
Summary of the method: (§2)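 Recombinant human enzyme, Transcreener assay run per an earlier protocol. IC50 is the geometric mean of at least three replicates, also given as pIC50 ± SD.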

[5] = Apparent permeability in MCDKII-LE cells at 2 uM incubated for 30 mins; type: ADME, cell-based, Canis lupus familiaris, MDCKII-LE; conditions: dog, MDCK
Summary of the method: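 MDCK-LE (low-efflux) cell monolayers with a 30 min pre-incubation. Read-out is apparent passive permeability (Papp, 10^-6 cm/s).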

[6] = Clearance in Wistar-Hannover rat plasma at 1 mg/kg, iv and measured up to 24 hrs by LC/MS-MS analysis; type: ADME, organism-based
Summary of the method: as §1

[7] = Metabolic intrinsic clearance in human hepatocytes assessed per million cells incubated for 2 hrs; type: ADME, cell-based, Hepatocyte; conditions: read-out: CLH
Summary of the method: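 Cryopreserved human hepatocytes incubated for 2 h. In vitro half-lives scaled to intrinsic clearance, expressed per 10^6 cells.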

[8] = target: Acetyl-CoA carboxylase 2 (Homo sapiens, UniProt O00763); experiment: Inhibition of recombinant human ACC2 using acetyl coA as substrate incubated for 1 hr by transcreener fluorescence polarization assay
Summary of the method: as §2

[9] = Cmax in Wistar-Hannover rat plasma at 4 mg/kg, po and measured up to 24 hrs by LC/MS-MS analysis; type: ADME, organism-based; set-up: route oral, dose 4 mg/kg, time <=24
[10] = Octanol-water partition coefficient, logD of compound at pH 7.4 at 0.5 to 2 mg incubated for 1 hr by HPLC based shake-flask method; type: physicochemical; conditions: dose 0.5-2 mg
Summary of the method: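 Shake-flask octanol/water partition at pH 7.4.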

[11] = Fraction unbound in rat liver by equilibrium dialysis method
[12] = Apparent volume of distribution at steady state in Wistar-Hannover rat plasma at 1 mg/kg, iv and measured up to 24 hrs by LC/MS-MS analysis; type: ADME, organism-based; conditions: read-out: Vdss(app)
Summary of the method: as §1

[13] = Inhibition of DNL in Sprague-Dawley rat assessed as reduction in DNL level in bone marrow at 300 mg/kg, po pretreated with 1 hr followed by [14C]-acetate treatment and measured after 1 hr relative to control; type: functional; conditions: time 2 hrs
Summary of the method: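 Sprague-Dawley rats given single oral doses of 0.03–300 mg/kg in 0.5% methyl cellulose vehicle, n = 16 per dose. Read-out is incorporation of 14C-acetate into lipids in liver, bone marrow and lung, measured at 2 h post-dose relative to vehicle. Data are mean ± SEM. EC50 is reported with a 95% confidence interval.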

[14] = target: Cytochrome P450 3A4 (Homo sapiens, UniProt P08684); experiment: inhibition of CYP3A4 in human liver microsomes; type: ADME
[15] = Inhibition of DNL in cynomolgus monkey assessed as fructose-induced DNL level at 10 mg/kg, po after 9 hrs relative to control; type: functional; conditions: Macaca fascicularis
Summary of the method: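 Male cynomolgus macaques were fasted overnight and enriched with plasma D2O, then given a single 10 mg/kg PO dose. Fructose was given orally every 30 min from t = 0, with a banana at hours 2 and 3. Deuterium incorporation into plasma TG palmitate was followed over 9 h, n = 12, mean ± SEM, versus vehicle.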

[16] = Apparent volume of distribution at steady state in cynomolgus monkey plasma at 1 mg/kg, iv and measured up to 72 hrs by LC/MS-MS analysis; type: ADME, organism-based, Macaca fascicularis; conditions: read-out: Vdss(app)
Summary of the method: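 Cynomolgus monkeys dosed 1 mg/kg IV as the tris salt in 2% N-methylpyrrolidone/98% sulfobutylether-β-cyclodextrin (12.5%) in 50 mM TRIS, pH 8.0, or PO as the tris salt. Plasma was analysed by LC-MS/MS, n = 2. CL = IV dose/AUC; Vss = dose/(AUC × elimination rate constant); Cmax taken from observed data.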

[17] = Ratio of drug uptake in Wistar-Hannover rat liver to plasma at 10 mg/kg, po after 6 hrs by LC/MS-MS analysis; type: ADME, organism-based; conditions: liver and plasma
Summary of the method: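 Male Wistar-Hannover rats (n = 2 or 3) dosed orally as a suspension in 0.5% methyl cellulose with 0.1% Tween 80. Plasma and liver sampled 6 h post-dose. Kp is total liver/plasma; Kpu,u uses unbound fractions from equilibrium dialysis of plasma and liver.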

[18] = test system: TK6; experiment: Genotoxicity in human TK6 cells in presence of (aroclor-induced rat liver S9 fraction/NADPH by micronucleus test; type: toxicity, cell-based
Summary of the method: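 In vitro micronucleus assay in Chinese hamster ovary or TK6 cells, run with and without metabolic activation by aroclor-induced rat liver S9 fraction plus NADPH.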

[19] = test system: Rattus norvegicus; experiment: Effect on triglyceride accumulation in Sprague-Dawley rat high fat dietary model at 3 mg/kg, po assessed as reduction in triglyceride level after 42 days by XPT clinical analyzer; type: functional; set-up: scale not given: the % may be the effect or the level left; conditions: time 42 day
Summary of the method: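 High-fat-diet-fed Sprague-Dawley rats dosed orally for 42 days, with chow-fed and vehicle controls, n = 10 per group. Read-out is hepatic triglyceride, reported as mean ± SEM.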

[20] = target: UDP-glucuronosyltransferase 1A9 (Homo sapiens, UniProt O60656); experiment: Inhibition of UGT1A9 in human liver microsomes incubated for 30 mins in presence of UDPGA by LC-MS/MS analysis; type: ADME
[21] = Drug uptake in human hepatocytes assessed as active uptake intrinsic clearance at 1 uM up to 15 mins by LC-MS/MS analysis; type: ADME, cell-based, Hepatocyte; conditions: 0.25 h
[22] = Toxicity in cynomolgus monkey assessed as reduction in platelet count at >= 30 mg/kg, po after 14 days; type: organism-based, Macaca fascicularis; conditions: in vivo
[23] = Drug excretion in Wistar-Hannover rat urine at 1 mg/kg, iv and measured up to 24 hrs by LC/MS-MS analysis; type: ADME, organism-based; conditions: read-out: Drug excretion
[24] = target: Solute carrier family 22 member 2 (Homo sapiens, UniProt O15244); experiment: Inhibition of human SLC22A2 expressed in HEK293 cells in presence of para-aminohippuric acid/metformin; type: cell-based
[25] = target: Broad substrate specificity ATP-binding cassette transporter ABCG2 (Homo sapiens, UniProt Q9UNQ0); experiment: Inhibition of human ABCG2 expressed in MDCK2-LE cells in presence of […]; type: cell-based, MDCKII-LE
Sequence of Broad substrate specificity ATP-binding cassette transporter ABCG2 (Q9UNQ0 whole entry): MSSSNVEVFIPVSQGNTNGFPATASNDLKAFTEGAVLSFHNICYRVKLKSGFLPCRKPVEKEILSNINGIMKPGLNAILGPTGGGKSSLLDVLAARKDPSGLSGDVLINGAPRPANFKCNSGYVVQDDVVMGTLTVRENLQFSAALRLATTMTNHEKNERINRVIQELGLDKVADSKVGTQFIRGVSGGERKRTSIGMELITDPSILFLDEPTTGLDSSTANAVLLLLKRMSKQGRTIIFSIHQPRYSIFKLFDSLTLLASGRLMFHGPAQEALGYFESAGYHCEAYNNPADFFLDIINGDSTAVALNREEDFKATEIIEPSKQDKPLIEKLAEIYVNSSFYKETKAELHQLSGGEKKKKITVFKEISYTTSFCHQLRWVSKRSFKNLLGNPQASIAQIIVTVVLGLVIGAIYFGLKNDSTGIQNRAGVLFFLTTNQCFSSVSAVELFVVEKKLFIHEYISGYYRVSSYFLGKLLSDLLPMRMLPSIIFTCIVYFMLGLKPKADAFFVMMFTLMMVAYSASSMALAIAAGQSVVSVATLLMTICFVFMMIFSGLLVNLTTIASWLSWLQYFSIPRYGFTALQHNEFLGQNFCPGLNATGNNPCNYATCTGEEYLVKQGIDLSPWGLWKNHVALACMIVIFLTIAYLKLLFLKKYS

Sequence of Acetyl-CoA carboxylase 2 (O00763 whole entry): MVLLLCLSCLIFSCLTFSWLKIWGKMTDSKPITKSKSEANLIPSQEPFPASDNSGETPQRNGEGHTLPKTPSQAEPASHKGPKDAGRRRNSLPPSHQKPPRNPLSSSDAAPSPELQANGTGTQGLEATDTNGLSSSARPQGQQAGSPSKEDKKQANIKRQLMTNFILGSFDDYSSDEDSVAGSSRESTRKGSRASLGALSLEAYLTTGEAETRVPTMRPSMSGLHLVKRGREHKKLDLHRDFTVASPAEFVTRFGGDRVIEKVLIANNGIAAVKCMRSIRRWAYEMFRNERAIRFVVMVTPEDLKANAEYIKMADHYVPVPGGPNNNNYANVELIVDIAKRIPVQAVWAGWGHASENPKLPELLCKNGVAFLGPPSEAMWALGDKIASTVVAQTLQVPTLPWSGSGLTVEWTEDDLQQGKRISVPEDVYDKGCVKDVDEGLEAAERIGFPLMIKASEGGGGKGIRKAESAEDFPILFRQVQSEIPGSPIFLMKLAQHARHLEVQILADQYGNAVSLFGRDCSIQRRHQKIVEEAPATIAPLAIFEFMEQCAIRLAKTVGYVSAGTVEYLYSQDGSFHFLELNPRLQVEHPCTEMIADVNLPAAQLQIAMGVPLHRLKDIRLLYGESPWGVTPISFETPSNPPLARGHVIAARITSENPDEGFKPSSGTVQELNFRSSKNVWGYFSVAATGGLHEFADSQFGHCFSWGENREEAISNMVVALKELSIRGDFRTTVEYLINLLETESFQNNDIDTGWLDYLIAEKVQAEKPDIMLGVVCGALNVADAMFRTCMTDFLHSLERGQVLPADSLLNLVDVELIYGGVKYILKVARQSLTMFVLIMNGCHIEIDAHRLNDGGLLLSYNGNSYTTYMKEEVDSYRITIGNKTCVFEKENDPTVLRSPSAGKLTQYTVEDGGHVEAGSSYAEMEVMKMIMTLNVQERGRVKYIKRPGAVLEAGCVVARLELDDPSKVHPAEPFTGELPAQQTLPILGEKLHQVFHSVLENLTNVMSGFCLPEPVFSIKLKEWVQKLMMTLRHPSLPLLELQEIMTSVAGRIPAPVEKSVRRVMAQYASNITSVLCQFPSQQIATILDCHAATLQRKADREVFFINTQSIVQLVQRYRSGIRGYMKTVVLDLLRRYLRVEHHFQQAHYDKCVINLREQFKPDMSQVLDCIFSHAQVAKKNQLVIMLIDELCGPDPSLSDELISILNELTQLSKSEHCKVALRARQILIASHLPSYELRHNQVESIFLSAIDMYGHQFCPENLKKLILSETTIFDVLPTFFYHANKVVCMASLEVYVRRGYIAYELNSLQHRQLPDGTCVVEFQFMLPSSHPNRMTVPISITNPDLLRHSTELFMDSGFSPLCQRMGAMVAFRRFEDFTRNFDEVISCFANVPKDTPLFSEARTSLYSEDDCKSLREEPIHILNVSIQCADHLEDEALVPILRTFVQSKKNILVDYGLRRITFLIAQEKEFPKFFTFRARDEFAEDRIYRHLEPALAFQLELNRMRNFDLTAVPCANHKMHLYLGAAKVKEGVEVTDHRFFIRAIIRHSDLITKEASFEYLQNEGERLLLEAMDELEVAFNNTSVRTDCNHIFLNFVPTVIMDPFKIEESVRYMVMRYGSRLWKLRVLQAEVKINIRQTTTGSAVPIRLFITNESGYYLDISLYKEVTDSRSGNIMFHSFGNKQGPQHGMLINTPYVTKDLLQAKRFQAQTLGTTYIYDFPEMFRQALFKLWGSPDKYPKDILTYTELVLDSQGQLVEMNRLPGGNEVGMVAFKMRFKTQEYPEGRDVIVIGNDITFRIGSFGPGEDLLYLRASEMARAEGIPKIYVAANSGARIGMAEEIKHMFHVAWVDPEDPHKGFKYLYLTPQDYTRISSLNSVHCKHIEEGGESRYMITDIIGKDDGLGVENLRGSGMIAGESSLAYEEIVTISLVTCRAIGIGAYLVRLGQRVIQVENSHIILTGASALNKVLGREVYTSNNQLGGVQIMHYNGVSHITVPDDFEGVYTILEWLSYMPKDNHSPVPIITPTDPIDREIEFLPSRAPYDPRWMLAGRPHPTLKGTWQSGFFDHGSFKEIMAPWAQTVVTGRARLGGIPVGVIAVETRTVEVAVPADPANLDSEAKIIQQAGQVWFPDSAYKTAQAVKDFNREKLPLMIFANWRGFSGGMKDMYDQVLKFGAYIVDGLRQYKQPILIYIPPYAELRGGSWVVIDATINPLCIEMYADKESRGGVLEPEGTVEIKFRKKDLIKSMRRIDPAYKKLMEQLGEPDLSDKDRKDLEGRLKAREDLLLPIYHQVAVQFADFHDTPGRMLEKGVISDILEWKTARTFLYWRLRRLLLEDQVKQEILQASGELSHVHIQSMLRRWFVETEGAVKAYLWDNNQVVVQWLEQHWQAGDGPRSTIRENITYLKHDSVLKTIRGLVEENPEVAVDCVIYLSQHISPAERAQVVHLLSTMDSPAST
Sequence of Solute carrier family 22 member 2 (O15244 whole entry): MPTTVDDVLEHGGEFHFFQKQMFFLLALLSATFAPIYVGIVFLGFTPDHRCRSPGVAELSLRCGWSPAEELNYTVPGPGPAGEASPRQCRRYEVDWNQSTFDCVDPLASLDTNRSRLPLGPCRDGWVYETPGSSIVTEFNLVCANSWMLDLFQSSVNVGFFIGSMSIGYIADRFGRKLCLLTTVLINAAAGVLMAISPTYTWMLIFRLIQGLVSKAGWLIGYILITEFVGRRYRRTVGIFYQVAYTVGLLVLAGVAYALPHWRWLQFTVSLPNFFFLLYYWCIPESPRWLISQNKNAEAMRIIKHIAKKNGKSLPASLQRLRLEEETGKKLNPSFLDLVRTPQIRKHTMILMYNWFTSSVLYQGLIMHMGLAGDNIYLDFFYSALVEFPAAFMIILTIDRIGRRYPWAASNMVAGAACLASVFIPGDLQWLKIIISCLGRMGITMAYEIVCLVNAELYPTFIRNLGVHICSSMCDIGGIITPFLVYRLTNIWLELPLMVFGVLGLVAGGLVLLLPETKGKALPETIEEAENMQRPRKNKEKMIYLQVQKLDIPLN
Sequence of Cytochrome P450 3A4 (P08684 whole entry): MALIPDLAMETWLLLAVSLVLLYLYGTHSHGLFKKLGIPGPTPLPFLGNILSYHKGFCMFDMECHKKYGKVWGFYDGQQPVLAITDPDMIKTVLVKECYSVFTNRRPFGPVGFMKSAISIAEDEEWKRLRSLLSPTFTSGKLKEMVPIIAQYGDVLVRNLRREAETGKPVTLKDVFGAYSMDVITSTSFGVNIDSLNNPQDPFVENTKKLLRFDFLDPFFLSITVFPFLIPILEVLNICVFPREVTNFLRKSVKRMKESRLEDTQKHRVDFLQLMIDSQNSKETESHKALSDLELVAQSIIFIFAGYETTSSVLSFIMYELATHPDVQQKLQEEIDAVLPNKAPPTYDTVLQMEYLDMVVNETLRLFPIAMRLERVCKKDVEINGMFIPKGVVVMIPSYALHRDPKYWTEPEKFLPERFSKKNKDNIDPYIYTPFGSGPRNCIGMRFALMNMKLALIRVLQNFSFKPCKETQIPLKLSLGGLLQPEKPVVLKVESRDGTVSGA
Sequence of UDP-glucuronosyltransferase 1A9 (O60656 whole entry): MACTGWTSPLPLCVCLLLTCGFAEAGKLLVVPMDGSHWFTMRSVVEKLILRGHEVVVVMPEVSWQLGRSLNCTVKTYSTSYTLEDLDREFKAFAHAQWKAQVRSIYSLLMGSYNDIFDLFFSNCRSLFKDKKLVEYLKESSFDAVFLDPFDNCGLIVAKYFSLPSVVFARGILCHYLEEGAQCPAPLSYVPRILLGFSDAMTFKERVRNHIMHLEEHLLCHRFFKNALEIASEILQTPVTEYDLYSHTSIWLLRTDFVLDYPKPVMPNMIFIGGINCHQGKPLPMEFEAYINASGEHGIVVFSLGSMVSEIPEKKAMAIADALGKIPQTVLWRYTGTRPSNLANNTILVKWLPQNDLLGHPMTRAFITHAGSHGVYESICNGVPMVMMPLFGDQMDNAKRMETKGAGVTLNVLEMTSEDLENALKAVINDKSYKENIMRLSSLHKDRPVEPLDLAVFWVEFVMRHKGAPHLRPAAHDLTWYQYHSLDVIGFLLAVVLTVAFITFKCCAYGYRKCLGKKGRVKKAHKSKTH

fraction unbound [1]	AUC(0-t) [2] [ng·h/mL]	half-life [3] [h]	IC50 [4] [nM]	Papp at 0.5 h, 2 µM [5] [×10⁻⁶ cm/s]	clearance [6] [mL/min/kg]	hepatocyte CLint [7] [µL/min/1e6 cells]	IC50 [8] [nM]	logD at 1 h [10]	fraction unbound [11]	Vd [12] [L/kg]	Structure (SMILES)	also measured
0.17	299	3.5	22	2	54.5	< 3	13	0.5	0.07	4.1	COc1cc(C(=O)N2CCC3(CC2)CC(=O)c2nn(C(C)(C)C)cc2O3)cc(-c2ccc(C(=O)O)cc2)n1	Cmax [9]: 53.9 ng/mL
0.0392	965	8.6	33	14	16	< 3	26	1.1	0.066	7.2	COc1cc(C(=O)N2CCC3(CC2)CC(=O)c2c(cnn2C(C)C)C3)cc(-c2ccc(C(=O)O)cc2)n1 [CLESACOSTAT]	inhibition in vivo at 300 mg/kg [13]: 33%; IC50 [14]: > 50000 nM; inhibition in vivo at 10 mg/kg [15]: 100%; Vd [16]: 0.49 L/kg; Kp at 6 h [17]: 78; Activity [18]: Non-Toxic; Activity [19]: 30%; IC50 [20]: > 20000 nM; CLH [21]: 24 µL/min/mg; Activity [22]: Toxic; dose excreted at 24 h [23]: < 2%; IC50 [24]: > 30000 nM; IC50 [25]: 68000 nM
